Values after ≈ are worked out from the molar mass of the structure shown.
Legend:
[1] = test system: Staphylococcus epidermidis; test: Antibacterial activity against methicillin-susceptible coagulase-negative Staphylococcus epidermidis 051 after 50 passages by agar dilution method; assay type: functional
How it was run: (§1)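 Daily serial passage for up to 50 days at 35°C for 24 h in 1 ml MHB. Each transfer used 10 µl from the tube nearest the MIC (1–2 dilutions below) with the same turbidity as the drug-free control. MICs were measured by agar dilution, with changes given as log2 steps.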

[2] = test system: Staphylococcus epidermidis; test: Antibacterial activity against methicillin-susceptible coagulase-negative Staphylococcus epidermidis 057 after 10 passages by agar dilution method; assay type: functional
How it was run: (§2)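 Daily serial passage for up to 50 days at 35°C for 24 h in 1 ml MHB. […] Each transfer used 10 µl from the tube nearest the MIC (1–2 dilutions below) with the same turbidity as the drug-free control. […] MICs were measured by agar dilution, with changes given as log2 steps.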

[3] = test system: Staphylococcus epidermidis; test: Antibacterial activity against methicillin-resistant coagulase-negative Staphylococcus epidermidis 197 after 50 passages by agar dilution method; assay type: functional; how it was run: as §1
[4] = test system: Staphylococcus epidermidis; test: Antibacterial activity against methicillin-resistant, Linezolid non-susceptible coagulase-negative Staphylococcus epidermidis 345 after 50 passages by agar dilution method; assay type: functional; how it was run: as §1
[5] = test system: Staphylococcus aureus; test: Antibacterial activity against methicillin-susceptible Staphylococcus aureus by agar dilution method; assay type: functional
How it was run: (§3)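 Agar dilution on Mueller-Hinton agar per CLSI guidelines. S. aureus ATCC 29213 and E. faecalis ATCC 29212 were run with each set, and test MICs were accepted only when the control strains fell within acceptable ranges.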

[6] = test system: Staphylococcus aureus; test: Antibacterial activity against Tmp-susceptible Staphylococcus aureus by agar dilution method; assay type: functional
How it was run: (§4)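 MICs by agar dilution on Mueller-Hinton agar following CLSI guidelines. S. aureus ATCC 29213 and E. faecalis ATCC 29212 were run as quality controls with each set, and test-strain MICs were kept only if control MICs fell within acceptable ranges.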

[7] = test system: Staphylococcus aureus; test: Antibacterial activity against Tmp-susceptible coagulase-negative Staphylococcus aureus by agar dilution method; assay type: functional; how it was run: as §4
[8] = test system: Staphylococcus aureus; test: Antibacterial activity against methicillin-susceptible Staphylococcus aureus ATCC 29213 by broth macrodilution method; assay type: functional; conditions: ATCC29213
[9] = test system: Staphylococcus aureus; test: Antibacterial activity against methicillin-susceptible Staphylococcus aureus 505 by broth macrodilution method; assay type: functional
[10] = test system: Staphylococcus aureus; test: Antibacterial activity against methicillin-resistant Staphylococcus aureus ATCC 43300 by broth macrodilution method; assay type: functional; conditions: ATCC43300
[11] = test system: Staphylococcus aureus; test: Antibacterial activity against methicillin-resistant Staphylococcus aureus 145 by broth macrodilution method; assay type: functional
[12] = test system: Staphylococcus aureus; test: Antibacterial activity against methicillin-resistant Staphylococcus aureus 507 by broth macrodilution method; assay type: functional
[13] = test system: Staphylococcus aureus; test: Antibacterial activity against vancomycin-resistant Staphylococcus aureus VRS1 by broth macrodilution method; assay type: functional
How it was run: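 Michigan VRSA strain, one of 12 staphylococci later used in time-kill studies. MIC was determined by broth macrodilution and reported in μg/ml.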

[14] = test system: Staphylococcus epidermidis; test: Antibacterial activity against methicillin-susceptible coagulase-negative Staphylococcus epidermidis 051 by broth macrodilution method; assay type: functional
[15] = test system: Staphylococcus epidermidis; test: Antibacterial activity against methicillin-susceptible coagulase-negative Staphylococcus epidermidis 057 by broth macrodilution method; assay type: functional
[16] = test system: Staphylococcus epidermidis; test: Antibacterial activity against methicillin-resistant coagulase-negative Staphylococcus epidermidis 074 by broth macrodilution method; assay type: functional
[17] = test system: Staphylococcus epidermidis; test: Antibacterial activity against methicillin-resistant coagulase-negative Staphylococcus epidermidis 197 by broth macrodilution method; assay type: functional
[18] = test system: Staphylococcus epidermidis; test: Antibacterial activity against methicillin-resistant coagulase-negative Staphylococcus epidermidis 225 by broth macrodilution method; assay type: functional
[19] = test system: Staphylococcus epidermidis; test: Antibacterial activity against methicillin-resistant coagulase-negative Staphylococcus epidermidis 345 by broth macrodilution method; assay type: functional
[20] = test system: Staphylococcus aureus; test: Antibacterial activity against methicillin-susceptible Staphylococcus aureus ATCC 29213 after 50 passages by agar dilution method; assay type: functional; conditions: ATCC29213; how it was run: as §2
[21] = test system: Staphylococcus aureus; test: Antibacterial activity against methicillin-susceptible, vancomycin-intermediate Staphylococcus aureus 505 by broth macrodilution method; assay type: functional
[22] = test system: Staphylococcus aureus; test: Antibacterial activity against methicillin-resistant and vancomycin-resistant Staphylococcus aureus VRS1 by agar dilution method; assay type: functional; how it was run: as §3
[23] = test system: Staphylococcus epidermidis; test: Antibacterial activity against methicillin-resistant, Linezolid non-susceptible coagulase-negative Staphylococcus epidermidis 345 by agar dilution method; assay type: functional
[24] = test system: Staphylococcus epidermidis; test: Antibacterial activity against methicillin-resistant, vancomycin-intermediate coagulase-negative Staphylococcus epidermidis 225 by agar dilution method; assay type: functional; how it was run: as §3
[25] = test system: Staphylococcus aureus; test: microbe, parasite or virus in culture; conditions: 505
[26] = test system: coagulase-negative staphylococci; test: Antibacterial activity against Tmp-resistant coagulase-negative staphylococci by agar dilution method
[27] = test system: coagulase-negative staphylococci; test: Antibacterial activity against Tmp-susceptible coagulase-negative staphylococci by agar dilution method
[28] = test system: coagulase-negative staphylococci; test: Antibacterial activity against methicillin-resistant coagulase-negative staphylococci by agar dilution method
[29] = test system: coagulase-negative staphylococci; test: Antibacterial activity against methicillin-susceptible coagulase-negative staphylococci by agar dilution method
[30] = test system: Staphylococcus aureus; test: Antibacterial activity against methicillin-resistant and vancomycin-resistant Staphylococcus aureus VRS1 after 50 passages by agar dilution method; assay type: functional; how it was run: as §2
[31] = test system: Staphylococcus epidermidis; test: Antibacterial activity against methicillin-susceptible coagulase-negative Staphylococcus epidermidis 057 after 50 passages by agar dilution method; assay type: functional; how it was run: as §1
[32] = test system: Staphylococcus epidermidis; test: Antibacterial activity against methicillin-resistant, vancomycin-intermediate coagulase-negative Staphylococcus epidermidis 225 after 50 passages by agar dilution method; assay type: functional; how it was run: as §2
[33] = test system: Staphylococcus aureus; test: Antibacterial activity against methicillin-resistant Staphylococcus aureus by agar dilution method; assay type: functional; how it was run: as §3
[34] = test system: Staphylococcus aureus; test: Antibacterial activity against Tmp-resistant Staphylococcus aureus by agar dilution method; assay type: functional; how it was run: as §4
[35] = test system: Staphylococcus aureus; test: Antibacterial activity against methicillin-susceptible, vancomycin-intermediate Staphylococcus aureus 505 after 50 passages by agar dilution method; assay type: functional; how it was run: as §2
[36] = test system: Staphylococcus aureus; test: Antibacterial activity against methicillin-resistant Staphylococcus aureus ATCC 43300 after 50 passages by agar dilution method; assay type: functional; conditions: ATCC43300
How it was run: (§5)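 Serial passage under drug. Inoculum was ~1 × 10^6 CFU/ml from overnight MHA growth, in 1 ml MHB at 35°C for 24 h. Drug ranged from 4 log2 steps above to 3 log2 steps below the MIC. […] MIC change is given as log2 steps.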

[37] = test system: Staphylococcus aureus; test: Antibacterial activity against methicillin-resistant Staphylococcus aureus 145 after 50 passages by agar dilution method; assay type: functional; how it was run: as §5

| Structure (SMILES) | MIC [1] | MIC [3] | MIC [4] | MIC50 [5] | MIC90 [5] | MIC50 [6] | MIC90 [6] | MIC [7] | MIC [14] | MIC [15] | MIC [16] | MIC [17] | MIC [18] | MIC [19] | MIC [20] | MIC [23] | MIC [24] | MIC50 [26] | MIC50 [27] | MIC90 [27] | also measured |
| --- | --- | --- | --- | --- | --- | --- | --- | --- | --- | --- | --- | --- | --- | --- | --- | --- | --- | --- | --- | --- | --- |
| CCC[C@@H]1C[C@@H](C(=O)N[C@@H]([C@H]2O[C@H](SC)[C@H](O)[C@@H](O)[C@H]2O)[C@H](C)Cl)N(C)C1 [CLINDAMYCIN] | 4 µg/mL (≈ 9.41 µM) | 2 µg/mL (≈ 4.71 µM) | 4 µg/mL (≈ 9.41 µM) | 0.125 µg/mL (≈ 0.294 µM) | > 32 µg/mL | > 32 µg/mL | > 32 µg/mL | ≤ 0.06 µg/mL | 0.125 µg/mL (≈ 0.294 µM) | 0.125 µg/mL (≈ 0.294 µM) | 0.25 µg/mL (≈ 0.588 µM) | 0.125 µg/mL (≈ 0.294 µM) | > 128 µg/mL | 1 µg/mL (≈ 2.35 µM) | 32 µg/mL (≈ 75.3 µM) | 2 µg/mL (≈ 4.71 µM) | > 32 µg/mL | 2 µg/mL (≈ 4.71 µM) | 0.125 µg/mL (≈ 0.294 µM) | > 32 µg/mL | MIC [2]: > 128 µg/mL; MIC [8]: 0.125 µg/mL (≈ 0.294 µM); MIC [9]: 0.125 µg/mL (≈ 0.294 µM); MIC [10]: > 32 µg/mL; MIC [11]: > 32 µg/mL; MIC [12]: 512 µg/mL (≈ 1200 µM); MIC [13]: > 512 µg/mL; MIC [21]: 0.125 µg/mL (≈ 0.294 µM); MIC [22]: > 32 µg/mL; MIC [25]: > 128 µg/mL; MIC50 [28]: 0.25 µg/mL (≈ 0.588 µM); MIC [29]: 0.125 µg/mL (≈ 0.294 µM); MIC90 [29]: 0.125 µg/mL (≈ 0.294 µM) |
| CC(=O)NC[C@H]1CN(c2ccc(N3CCOCC3)c(F)c2)C(=O)O1 [LINEZOLID] | 128 µg/mL (≈ 379 µM) | 32 µg/mL (≈ 94.9 µM) | 128 µg/mL (≈ 379 µM) | 2 µg/mL (≈ 5.93 µM) | 2 µg/mL (≈ 5.93 µM) | 2 µg/mL (≈ 5.93 µM) | 2 µg/mL (≈ 5.93 µM) | 1 µg/mL (≈ 2.96 µM) | 2 µg/mL (≈ 5.93 µM) | 2 µg/mL (≈ 5.93 µM) | 1 µg/mL (≈ 2.96 µM) | 2 µg/mL (≈ 5.93 µM) | 2 µg/mL (≈ 5.93 µM) | 64 µg/mL (≈ 190 µM) | 16 µg/mL (≈ 47.4 µM) | 32 µg/mL (≈ 94.9 µM) | 2 µg/mL (≈ 5.93 µM) | 1 µg/mL (≈ 2.96 µM) | 1 µg/mL (≈ 2.96 µM) | 2 µg/mL (≈ 5.93 µM) | MIC [30]: 32 µg/mL (≈ 94.9 µM); MIC [31]: 64 µg/mL (≈ 190 µM); MIC [32]: 16 µg/mL (≈ 47.4 µM); MIC50 [33]: 2 µg/mL (≈ 5.93 µM); MIC90 [33]: 2 µg/mL (≈ 5.93 µM); MIC [34]: 1 µg/mL (≈ 2.96 µM); MIC50 [34]: 1 µg/mL (≈ 2.96 µM); MIC90 [34]: 2 µg/mL (≈ 5.93 µM); MIC [35]: 16 µg/mL (≈ 47.4 µM); MIC [36]: 64 µg/mL (≈ 190 µM); MIC [37]: 16 µg/mL (≈ 47.4 µM); MIC90 [26]: 2 µg/mL (≈ 5.93 µM); MIC50 [28]: 1 µg/mL (≈ 2.96 µM); MIC90 [28]: 2 µg/mL (≈ 5.93 µM); MIC [29]: 1 µg/mL (≈ 2.96 µM); MIC90 [29]: 2 µg/mL (≈ 5.93 µM) |

Reference: ChEMBL document CHEMBL1649147, “Antistaphylococcal activity of dihydrophthalazine antifolates, a family of novel antibacterial drugs” (2009)
